This note sets out measurements from ChEMBL document CHEMBL1126298, “New triazine derivatives as potent modulators of multidrug resistance” (1992).

The T/C is the result in the treated group divided by that in the control group, in per cent.

Assay [1] deals with DC3F/AD. The experiment in a line: Percent of cell viability remaining after incubating the cells with the modulator alone a concentration of 5 uM. Type of assay: functional, Cricetulus griseus. An outline of the steps:
(§1)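 Cells were grown with modulator alone for 4 days under the same conditions as the chemosensitivity assay, and read by MTT. Viability = (absorbance with modulator/absorbance of control cells) × 100. "tox" marks viability below 25%.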

Assay [2] deals with P388/VCR. Description: Antitumor activity of vincristine against P388/VCR leukemia in mice at a dose of 100 mg/kg. Type of assay: functional, Mus musculus.
In assay [3] the test system is P388. Description: Antitumor activity of vincristine against P388 leukemia cell line in mice at a dose of 100 mg/kg. The assay is classed as functional, Mus musculus.
In assay [4] the test system is DC3F/AD. The experiment in a line: Increase in adriamycin uptake in modulator-treated cells relative to untreated cells at a concentration of 10 uM. The assay is classed as functional, Cricetulus griseus. An outline of the steps:
(§2)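 DC-3F/AD or KB-A1 cells (5 × 10⁶/mL) were incubated at 37 °C for 5 h with 50 μM adriamycin plus modulator (2.5–10 μM range). ADR fluorescence of 10 000 cells was read by flow cytometry at 4 °C with 488 nm argon-laser excitation. The value is the increase in mean fluorescence of treated cells over untreated cells.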

In assay [5] the test system is P388/VCR. Description: Antitumor activity of vincristine against P388/VCR leukemia in mice at a dose of 50 mg/kg. Type of assay: functional, Mus musculus.
Assay [6] relates to KB. The experiment in a line: Increase in adriamycin uptake in modulator-treated cells relative to untreated KB-A1 cells at a concentration of 5 uM. The assay is classed as functional, Homo sapiens. An outline of the steps: as §2
Assay [7] relates to P388. Description: Antitumor activity of vincristine against P388 leukemia cell line in mice at a dose of 50 mg/kg. Type of assay: functional, Mus musculus.
Assay [8] has as its system KB. The experiment in a line: Percent of cell viability remaining after incubating the cells with the modulator alone. Type of assay: functional, Homo sapiens. Also on record: concentration or dose not given beside the values. In outline: as §1
Assay [9] deals with DC3F/AD. Description: Percent of cell viability remaining after incubating with a 10 uM concentration. The assay is classed as functional, Cricetulus griseus. In outline:
as §1

In assay [10] the test system is DC3F/AD. Description: Compound was evaluated for in vitro activity in DC-3F/AD cell line (Ratio of IC50(actinomycin D alone) / IC50(actinomycin D + modulator) at a concentration of 5 uM.
The test system of assay [11] is KB. The experiment in a line: In vitro activity in KB-A1 cell line activity expressed as fold reversion (Ratio of IC50(adriamycin alone) / IC50(adriamycin + modulator) at a concentration of 5 uM. Type of assay: functional, Homo sapiens. An outline of the steps:
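Human epidermoid KB-A1 cells (Pgp-overexpressing) were grown in RPMI 1640 with 10% FCS and 10 mM HEPES (pH 7.4). They were exposed for 4 days to adriamycin (nine graded concentrations, in triplicate) with or without 5 μM modulator. IC50 was read by the MTT assay. Fold reversion = IC50(ADR alone)/IC50(ADR + modulator).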

For assay [12], the system named is DC3F/AD. The experiment in a line: In vitro activity in DC-3F/AD cell line Ratio of IC50(actinomycin D alone) / IC50(actinomycin D + modulator) at a concentration of 10 uM.
Assay [13] concerns DC3F/AD. Description: Increase in adriamycin uptake in modulator-treated cells relative to untreated cells at a concentration of 5 uM. Type of assay: functional, Cricetulus griseus. An outline of the steps:
as §2

For the compound `C=CCNc1nc(NCC=C)nc(N2CCC(NCC(c3ccc(F)cc3)c3ccc(F)cc3)CC2)n1`, the Viability in assay [1] came to 78%; in assay [8], 75%; in [9] it was 62%. Moreover, the T/C is 185% in [2], 157% in assay [3], 176% in assay [5] and 168% in assay [7]. Further, the Increase was found to be 35.6 in [4], 56.5 in assay [6] and 26.1 in [13]. Besides, the Fold reversion in [10] was 918; in assay [11], 168; in assay [12], 2564.
